Laboratory results: paper PMC10354499 (RSC Advances, 2023)

Legend:
[1] = Selective toxicity, MTT assay in HEK-293 cells; type: cell-based, human; conditions: human, HEK-293 cells
How it was run: (§1)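 HEK-293 cells were grown in DMEM with 10% FBS, 1% penicillin–streptomycin, 1% L-glutamine and 2.5% HEPES. Cells were seeded at 15 000 cells/well, held 24 h (37 °C, 5% CO2), then exposed to test compound for 24 h. MTT (5 mg mL−1 in PBS) plus medium was added for 4 h, then aspirated, and formazan was dissolved in DMSO. Absorbance was read at 570/690 nm; percentage viability by formula, triplicate.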

[2] = test system: CT-DNA relative to BSA; experiment: Relative stability constant ln; conditions: natural logarithm of ratio of CT-DNA to BSA binding constants
How it was run: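 KDNA: CT-DNA (0–8 μM) was titrated against 20 μM test compound in PBS with ~2% (v/v) DMSO final. Mixtures were incubated 10 min and read by UV-vis, with DNA absorbance cancelled in the reference. KDNA was the slope/intercept ratio of [DNA]/(εa−εf) vs [DNA] (Wolfe–Shimer). KBSA: 0–10 μM compound was added to 6 μM BSA in PBS pH 7.2, 10 min at 25 °C, A280 read, Benesi–Hildebrand fit.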

[3] = test system: HEK-293 cells; experiment: Selective toxicity, MTT assay in HEK-293 cells; type: cell-based, human; conditions: at respective MCF-7 IC50 concentration, 24 hours, MTT
How it was run: as §1

[4] = test system: MCF-7 cells; conditions: read-out: IC50 (MCF-7); known breast cancer antineoplastic drug; cited from earlier work

Row | SMILES | viability at 24 h [1] | ln(KDNA/KBSA) [2] | cell viability (HEK-293) [3] | IC50 [4]
1 | CC1(C)CC(=O)C2=C(C1)Oc1ncnc(Nc3ccccc3)c1C2c1ccccc1F (centres unmarked) [Compound 3a, 5-(2-Fluorophenyl)-8,8-dimethyl-4-(phenylamino)-5,7,8,9-tetrahydro-6H-chromeno[2,3-d]pyrimidin-6-one] | 96.6% | lowest | – | –
2 | CC1(C)CC(=O)C2=C(C1)Oc1ncnc(Nc3cccc(-[c-]4cccc4)c3)c1C2c1ccccc1F.[Fe+2].c1cc[cH-]c1 (centres unmarked) [Compound 3j, 4-((3-Ferrocenylphenyl)amino)-5-(2-fluorophenyl)-8,8-dimethyl-5,7,8,9-tetrahydro-6H-chromeno[2,3-d]pyrimidin-6-one] | – | highest | 107.43% | –
3 | CC[C@]1(O)C[C@@H]2CN(CCc3c([nH]c4ccccc34)[C@@](C(=O)OC)(c3cc4c(cc3OC)N(C)[C@H]3[C@@](O)(C(=O)OC)[C@H](OC(C)=O)[C@]5(CC)C=CCN6CC[C@]43[C@@H]65)C2)C1 [Vinoblastine, vinblastine] | – | – | – | 10.2 ± 0.39 µM
